{
  "source": "ChEMBL document CHEMBL2021789",
  "about": "“Molecular docking and enzymatic evaluation to identify selective inhibitors of aspartate semialdehyde dehydrogenase” (Bioorg Med Chem, 2012)",
  "key": {"[1]": {"assay": "Competitive inhibition of Streptococcus pneumoniae ASADH using aspartyl semialdehyde as substrate using Dixon plot analysis", "in_short": "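Recombinant S. pneumoniae enzyme, reverse reaction read as NADPH rise at 340 nm, room temperature. Buffer: 120 mM CHES pH 8.6, 200 mM KCl, 20% DMSO for DMSO-soluble inhibitors. Substrates: 1 mM ASA, 1.5 mM NADP, 20 mM phosphate. Enzyme added last; inhibitor serially diluted. Initial velocities fitted to Dixon equation assuming competition with ASA.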"}, "[2]": {"assay": "Competitive inhibition of Vibrio cholerae ASADH using aspartyl semialdehyde as substrate by Dixon plot analysis", "in_short": "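Recombinant V. cholerae ASADH, reverse reaction, room temperature, in 120 mM CHES pH 8.6, 200 mM KCl and 20% DMSO. Final levels: ASA 1 mM, NADP 1.5 mM, phosphate 20 mM. Enzyme added to start; inhibitor serially diluted across wells. NADPH rise read at 340 nm; initial velocities fitted to Dixon equation assuming ASA-competitive inhibition to give Ki.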"}, "[3]": {"assay": "Competitive inhibition of Vibrio cholerae ASADH using different concentration of aspartyl semialdehyde as substrate by spectrophotometry", "in_short": "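Recombinant V. cholerae ASADH, reverse reaction at room temperature in 120 mM CHES pH 8.6, 200 mM KCl, 20% DMSO, with NADP and phosphate. ASA varied at several fixed inhibitor concentrations. NADPH formation read at 340 nm; initial-rate data fitted to standard inhibition-type models.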"}},
  "data": [
    {"smiles": "O=C1NC(=O)c2cc([N+](=O)[O-])c(Cl)cc21", "values": [
      {"measurement": "Ki", "setting": "[1]", "result": 150, "unit": "µM"},
      {"measurement": "Ki", "setting": "[2]", "result": 180, "unit": "µM"},
      {"measurement": "Ki", "setting": "[3]", "result": 197, "unit": "µM"}
    ]},
    {"smiles": "O=C(O)c1ccc([N+](=O)[O-])cn1", "values": [
      {"measurement": "Ki", "setting": "[1]", "result": 1200, "unit": "µM"},
      {"measurement": "Ki", "setting": "[2]", "result": 2100, "unit": "µM"}
    ]},
    {"smiles": "O=c1[nH]c2ccc([N+](=O)[O-])cc2[nH]1", "values": [
      {"measurement": "Ki", "setting": "[1]", "result": 400, "unit": "µM"},
      {"measurement": "Ki", "setting": "[2]", "result": 1100, "unit": "µM"}
    ]},
    {"smiles": "O=C(O)c1ccc(C(=O)O)nc1", "note": "[PYRIDINE-2,5-DICARBOXYLIC ACID]", "values": [
      {"measurement": "Ki", "setting": "[1]", "result": 690, "unit": "µM"},
      {"measurement": "Ki", "setting": "[2]", "result": 1200, "unit": "µM"}
    ]},
    {"smiles": "COC(=O)c1ccc(C(=O)OC)nc1", "values": [
      {"measurement": "Ki", "setting": "[1]", "result": "> 20000", "unit": "µM"}
    ]},
    {"smiles": "COC(=O)c1ccc([N+](=O)[O-])cn1", "values": [
      {"measurement": "Ki", "setting": "[1]", "result": "> 20000", "unit": "µM"}
    ]},
    {"smiles": "COC(=O)c1cc(C(=O)Nc2ccc([N+](=O)[O-])cc2)cc(C(=O)OC)c1", "values": [
      {"measurement": "Ki", "setting": "[1]", "result": "> 20000", "unit": "µM"}
    ]},
    {"smiles": "O=C(O)c1cc(C(=O)O)cc(C(=O)Nc2ccc([N+](=O)[O-])cc2)c1", "values": [
      {"measurement": "Ki", "setting": "[1]", "result": 110, "unit": "µM"},
      {"measurement": "Ki", "setting": "[2]", "result": 180, "unit": "µM"}
    ]},
    {"smiles": "CN1C(=O)c2ccc([N+](=O)[O-])cc2C1=O", "values": [
      {"measurement": "Ki", "setting": "[1]", "result": 890, "unit": "µM"},
      {"measurement": "Ki", "setting": "[2]", "result": 1100, "unit": "µM"}
    ]},
    {"smiles": "Cn1c(=O)n(C)c2cc([N+](=O)[O-])ccc21", "values": [
      {"measurement": "Ki", "setting": "[1]", "result": 86, "unit": "µM"},
      {"measurement": "Ki", "setting": "[2]", "result": "> 130", "unit": "µM"},
      {"measurement": "Ki", "setting": "[3]", "result": 24, "unit": "µM"}
    ]},
    {"smiles": "O=C1NC(=O)c2cc([N+](=O)[O-])ccc21", "values": [
      {"measurement": "Ki", "setting": "[1]", "result": 3300, "unit": "µM"},
      {"measurement": "Ki", "setting": "[2]", "result": 2600, "unit": "µM"}
    ]},
    {"smiles": "CCN1C(=O)c2ccc([N+](=O)[O-])cc2C1=O", "values": [
      {"measurement": "Ki", "setting": "[1]", "result": "> 4000", "unit": "µM"}
    ]},
    {"smiles": "CCn1c(=O)n(CC)c2cc([N+](=O)[O-])ccc21", "values": [
      {"measurement": "Ki", "setting": "[1]", "result": "> 4000", "unit": "µM"}
    ]}
  ]
}
